For assay [1], the target named is T1, Calcium/calmodulin-dependent protein kinase type II subunit delta (Homo sapiens, UniProt Q13557). As to the kind of experiment: Inhibition of cloned CaMK2delta. An outline of the steps: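 Radiometric filter-binding assay. Recombinant CaMKIIδ in 50 mM PIPES pH 7, 0.2 mg/ml BSA, 1 mM DTT, preincubated with inhibitor. Reaction started with buffer containing MgCl2, ATP, CaCl2, calmodulin, [His5]Autocamtide-2 substrate and [γ-33P]ATP, run 3 min at RT. Stopped on P81 phosphocellulose filter, washed with 1% phosphoric acid, counted by scintillation.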

Assay [2] addresses T1, Calcium/calmodulin-dependent protein kinase type II subunit delta. The assay can be described thus: Inhibition of CaMK2delta-mediated vimentin phosphorylation in human HL2 cells at 5 uM after 1 hr by ELISA. The format is cell-based.
Assay [3] shares this target. As to the kind of experiment: Inhibition of CaMK2delta-mediated vimentin phosphorylation in human HL2 cells after 1 hr by ELISA. The class given is cell-based. An outline of the steps: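 HL-2 cells preincubated 1 h at 37 °C with inhibitor at increasing concentrations, then CaMKII activated with ionomycin for 15 min at 37 °C. Cells lysed in ice-cold lysis buffer and frozen at −80 °C before read-out.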

T1 sequence (Q13557 whole entry): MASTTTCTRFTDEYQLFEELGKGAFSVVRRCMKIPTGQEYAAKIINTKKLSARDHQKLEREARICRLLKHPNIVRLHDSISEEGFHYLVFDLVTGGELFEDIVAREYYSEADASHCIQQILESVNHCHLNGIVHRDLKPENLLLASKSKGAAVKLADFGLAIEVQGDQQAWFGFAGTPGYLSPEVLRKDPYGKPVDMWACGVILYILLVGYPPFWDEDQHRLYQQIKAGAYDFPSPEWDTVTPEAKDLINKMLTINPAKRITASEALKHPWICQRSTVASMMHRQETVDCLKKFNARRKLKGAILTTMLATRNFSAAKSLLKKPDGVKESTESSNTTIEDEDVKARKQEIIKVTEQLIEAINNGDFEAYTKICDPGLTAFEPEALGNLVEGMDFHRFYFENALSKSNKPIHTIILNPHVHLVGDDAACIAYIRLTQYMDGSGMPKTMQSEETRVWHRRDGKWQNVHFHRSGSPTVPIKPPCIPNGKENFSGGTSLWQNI

For `CNC(=O)c1ccc(-c2ccnc(Nc3ccnc(N[C@@H](C)c4ccccc4)c3)n2)cc1`, the half-inhibitory concentration (IC50) in assay [1] came out at 0.72 µM. The same measure, in the same setting: for `O=C(O)c1ccc(-c2ccnc(Nc3ccncc3)n2)cc1` the value was 0.39 µM. On the same count and under the same terms, with `Nc1cc(Nc2nccc(-c3ccc(C(=O)O)cc3)n2)ccn1` the figure was 0.066 µM; with `C[C@H](Nc1cc(Nc2nccc(-c3ccc(N(C)C)cc3)n2)ccn1)c1ccccc1`, 2.22 µM. As to `C[C@H](Nc1cc(Nc2nccc(-c3ccc(-c4nnn[nH]4)cc3)n2)ccn1)c1ccccc1`, in assay [1], the half-inhibitory concentration (IC50) came out at 2.26 µM. Same read-out and setting: with `Nc1cccc(-c2ccnc(Nc3cccc(Cl)c3)n2)c1` the figure was 0.66 µM; with `Clc1cccc(Nc2nccc(-c3cccc(N4CCOCC4)c3)n2)c1`, 0.24 µM. `CNC(=O)c1ccc(-c2ccnc(Nc3ccccc3)n2)cc1`: in assay [1], the IC50 is more than 20 µM. On the same count and under the same terms, for `Cc1cccc(-c2ccnc(Nc3ccnc(N[C@@H](C)c4ccccc4)c3)n2)c1` the value was 0.92 µM.

For `O=C(O)c1ccc(-c2ccnc(Nc3cccc(Cl)c3)n2)cc1`, the IC50 in assay [1] was determined as 0.042 µM. Besides, in assay [2], the inhibition worked out at 0%. For `COC(=O)c1ccc(-c2ccnc(Nc3ccccc3)n2)cc1`, in that order: more than 20 µM and 0%. Turning to `COC(=O)c1ccc(-c2ccnc(Nc3ccnc(N[C@@H](C)c4ccccc4)c3)n2)cc1`, the IC50 in assay [1] worked out at 1.69 µM. As for `O=C(O)Cc1ccc(-c2ccnc(Nc3ccccc3)n2)cc1`, the half-inhibitory concentration (IC50) in assay [1] was more than 20 µM.

With `C[C@H](Nc1cc(Nc2nccc(-c3cccc(C(=O)O)c3)n2)ccn1)c1ccccc1`, the IC50 in assay [1] turned out to be 13 µM.

Regarding `Clc1cccc(Nc2nccc(-c3cccc(N4CCNCC4)c3)n2)c1`, the IC50 in assay [1] was 0.009 µM; in assay [3], 0.32 µM. Take `c1ccc(Nc2nccc(-c3ccc(-c4nnn[nH]4)cc3)n2)cc1`: in assay [1], the IC50 was found to be 0.77 µM. The inhibition in assay [2] was found to be 0%. `O=C(NO)c1ccc(-c2ccnc(Nc3ccccc3)n2)cc1`: the IC50 in assay [1] turned out to be 0.29 µM. Moreover, the inhibition in assay [2] was 90%.

For `C[C@H](Nc1cc(Nc2nccc(-c3ccc(C(=O)NO)cc3)n2)ccn1)c1ccccc1`, the IC50 in assay [1] turned out to be 0.17 µM. For the compound `O=C(O)c1ccc(-c2ccnc(Nc3ccccc3)n2)cc1`, the IC50 in assay [1] turned out to be 0.064 µM. The inhibition in assay [2] came to 0%.

For `C[C@H](Nc1cc(Nc2nccc(-c3ccc(CC(=O)O)cc3)n2)ccn1)c1ccccc1`, the half-maximal inhibitory concentration (IC50) in assay [1] is 3.42 µM. In the case of `C[C@H](Nc1cc(Nc2nccc(-c3cccc(-c4ccccc4)c3)n2)ccn1)c1ccccc1`, in assay [1], the 50% inhibitory concentration (IC50) came to 3.14 µM. For `NCCNc1cccc(-c2ccnc(Nc3cccc(Cl)c3)n2)c1`, the figures for the concentration for half-maximal inhibition (IC50) in assay [1] and in assay [3] were 0.012 µM and 0.11 µM, respectively. `C[C@H](Nc1cc(Nc2nccc(-c3cccc(F)c3)n2)ccn1)c1ccccc1`: the 50% inhibitory concentration (IC50) in assay [1] worked out at 1.28 µM. The same measure, in the same setting: with `C[C@H](Nc1cc(Nc2nccc(-c3ccc(Cl)cc3)n2)ccn1)c1ccccc1` the figure was 2.87 µM; with `C[C@H](Nc1cc(Nc2nccc(-c3ccc(C(=O)O)cc3)n2)ccn1)c1ccccc1`, 0.21 µM; with `Clc1cccc(Nc2nccc(-c3cccc(N4CCCCC4)c3)n2)c1`, 0.93 µM.

Values taken from ChEMBL document CHEMBL1143884, “Pyrimidine-based inhibitors of CaMKIIdelta” (Bioorg Med Chem Lett, 2008).
